Test results taken from ChEMBL document CHEMBL4385644, “Phenylhydrazides as inhibitors of Leishmania amazonensis arginase and antileishmanial activity” (Bioorg Med Chem, 2019).
The source made the active and inactive calls. No cut-off for these calls is given here.

Assays:
Arginase [1] = target: T1, Arginase (Leishmania amazonensis, UniProt O96394); experiment: Inhibition of recombinant Leishmania amazonensis arginase expressed in Escherichia coli assessed as reduction in urea production using L-arginine as substrate by Berthelot colorimetric method relative to control
Procedure, shortened: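 Arginase overexpressed in E. coli and purified. Urea formed was measured colorimetrically by the Berthelot method. IC50 given as mean ± SEM.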

[2] = target: Arginase (Leishmania amazonensis) (UniProt O96394); experiment: Inhibition of recombinant Leishmania amazonensis arginase expressed in Escherichia coli assessed as reduction in urea production at 100 uM using L-arginine as substrate by Berthelot colorimetric method relative to control
Leishmania amazonensis [3] = experiment: Antileishmanial activity against Leishmania amazonensis MHOM/BR/1973/M2269 promastigotes assessed as inhibition of parasite growth incubated for 72 hrs by MTT assay; assay type: functional, organism-based; settings: MHOM/BR/1973/M2269, 72 h
Procedure, shortened: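 MHOM/BR/1973/M2269 promastigotes grown to stationary phase in M199 with 10% FBS, 5 ppm hemin, streptomycin and penicillin; 5.0 × 10^5 cells exposed 72 h to compounds at 100 µM to 0.78 µM (amphotericin B control, 10 µM downward). Formazan dissolved in DMSO and read at 570 nm. EC50 from a normalized variable-slope sigmoidal fit; mean ± SEM.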

Arginase [4] = target: T1, Arginase; experiment: (§1) Competitive inhibition of recombinant Leishmania amazonensis arginase expressed in Escherichia coli assessed as reduction in urea production by measuring dissociation constant for enzyme-inhibitor complex using L-arginine as substrate by Berthelot colorimetric method based Dixon/Cornish-Bowden plot analysis relative to control
Procedure, shortened: (§2)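 Urea read by the Berthelot method. Ki and Kis taken from Dixon and Cornish-Bowden plots; Cornish-Bowden slopes compared statistically. Points are means of three independent experiments run in duplicate; constants given as mean ± SEM.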

[5] = target: Arginase (Leishmania amazonensis) (UniProt O96394); experiment: as §1, with “Mixed type” for “Competitive”, “enzyme-substrate-inhibitor” for “enzyme-inhibitor”; procedure, shortened: as §2
Leishmania amazonensis [6] = experiment: Antileishmanial activity against Leishmania amazonensis MHOM/BR/1973/M2269 promastigotes assessed as inhibition of parasite growth at 100 uM incubated for 72 hrs by MTT assay; assay type: functional, organism-based
Procedure, shortened: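 Single-concentration screen at 100 µM. Stationary-phase MHOM/BR/1973/M2269 promastigotes in supplemented M199, 5.0 × 10^5 cells, exposed 72 h. Formazan dissolved in DMSO and read at 570 nm.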

[7] = target: Arginase (Leishmania amazonensis) (UniProt O96394); experiment: Ratio of Ki to Kis for inhibition of recombinant Leishmania amazonensis arginase expressed in Escherichia coli assessed as reduction in urea production using L-arginine as substrate by Berthelot colorimetric method based Dixon/Cornish-Bowden plot analysis relative to control

SMILES	IC50 (Arginase [1])	inhibition [2]	IC50 (Arginase [1]; read-out: IC50)	EC50 (Leishmania amazonensis [3])	Ki (Arginase [4])	Kis [5]	growth inhibition (GI) (Leishmania amazonensis [6])	Ratio [7]
CC(=O)Nc1ccccc1C(F)(F)C(=O)Nc1ccccc1	Not Active	inactive						
CC(=O)Nc1ccc(C)cc1C(F)(F)C(=O)NNc1ccccn1			> 100 µM	> 100 µM				
C[C@@H]1[C@H](O)[C@@H](C)/C=C/C=C/C=C/C=C/C=C/C=C/C=C/[C@H](O[C@@H]2O[C@H](C)[C@@H](O)[C@H](N)[C@@H]2O)C[C@@H]2O[C@](O)(C[C@@H](O)C[C@@H](O)[C@H](O)CC[C@@H](O)C[C@@H](O)CC(=O)O[C@H]1C)C[C@H](O)[C@H]2C(=O)O [AMPHOTERICIN B]	Not Active			0.33 µM				
CC(=O)Nc1ccc(C)cc1C(F)(F)C(=O)NNc1ccccc1		> 70%	12 µM	> 100 µM	1.3 µM	26 µM		
CC(=O)Nc1ccccc1C(F)(F)C(=O)NNc1ccccn1		8%	> 100 µM	> 100 µM				
CC(=O)Nc1ccccc1C(F)(F)C(=O)NNc1ccccc1		> 70%	12 µM	12.7 µM	5.1 µM		Active	
CC(=O)Nc1ccc(C)cc1C(F)(F)C(=O)NC(C)C	Not Active	inactive						
CC(=O)Nc1ccccc1C(F)(F)C(=O)NCc1ccccc1		> 70%	37 µM	> 100 µM	32 µM	6.5 µM		5
CC(=O)Nc1ccccc1C(F)(F)C(=O)Nc1ccc(Cl)cc1	Not Active	inactive						
CC(=O)Nc1ccccc1C(F)(F)C(=O)NNc1ccc(C(F)(F)F)cc1		> 70%	38 µM	> 100 µM	26 µM	11 µM		
